Laboratory results as given in ChEMBL document CHEMBL1131301, “Tyrosine kinase inhibitors. 14. Structure-activity relationships for methylamino-substituted derivatives of 4-[(3-bromophenyl)amino]-6-(methylamino)-pyrido[3,4-d]pyrimidine (PD 158780), a potent and specific inhibitor of the tyrosine kinase activity of receptors for the EGF family of growth factors” (J Med Chem, 1998).
Converted amounts (≈) assume the structure as drawn.

Legend:
[1] = molecular target: T1, Epidermal growth factor receptor (Homo sapiens, UniProt P00533); test: Inhibit of phosphorylation of a tyrosine/glutamic acid copolymer by epidermal growth factor receptor prepared from human A431 carcinoma cell vesicles by immunoaffinity chromatography.
T1 sequence (P00533 whole entry): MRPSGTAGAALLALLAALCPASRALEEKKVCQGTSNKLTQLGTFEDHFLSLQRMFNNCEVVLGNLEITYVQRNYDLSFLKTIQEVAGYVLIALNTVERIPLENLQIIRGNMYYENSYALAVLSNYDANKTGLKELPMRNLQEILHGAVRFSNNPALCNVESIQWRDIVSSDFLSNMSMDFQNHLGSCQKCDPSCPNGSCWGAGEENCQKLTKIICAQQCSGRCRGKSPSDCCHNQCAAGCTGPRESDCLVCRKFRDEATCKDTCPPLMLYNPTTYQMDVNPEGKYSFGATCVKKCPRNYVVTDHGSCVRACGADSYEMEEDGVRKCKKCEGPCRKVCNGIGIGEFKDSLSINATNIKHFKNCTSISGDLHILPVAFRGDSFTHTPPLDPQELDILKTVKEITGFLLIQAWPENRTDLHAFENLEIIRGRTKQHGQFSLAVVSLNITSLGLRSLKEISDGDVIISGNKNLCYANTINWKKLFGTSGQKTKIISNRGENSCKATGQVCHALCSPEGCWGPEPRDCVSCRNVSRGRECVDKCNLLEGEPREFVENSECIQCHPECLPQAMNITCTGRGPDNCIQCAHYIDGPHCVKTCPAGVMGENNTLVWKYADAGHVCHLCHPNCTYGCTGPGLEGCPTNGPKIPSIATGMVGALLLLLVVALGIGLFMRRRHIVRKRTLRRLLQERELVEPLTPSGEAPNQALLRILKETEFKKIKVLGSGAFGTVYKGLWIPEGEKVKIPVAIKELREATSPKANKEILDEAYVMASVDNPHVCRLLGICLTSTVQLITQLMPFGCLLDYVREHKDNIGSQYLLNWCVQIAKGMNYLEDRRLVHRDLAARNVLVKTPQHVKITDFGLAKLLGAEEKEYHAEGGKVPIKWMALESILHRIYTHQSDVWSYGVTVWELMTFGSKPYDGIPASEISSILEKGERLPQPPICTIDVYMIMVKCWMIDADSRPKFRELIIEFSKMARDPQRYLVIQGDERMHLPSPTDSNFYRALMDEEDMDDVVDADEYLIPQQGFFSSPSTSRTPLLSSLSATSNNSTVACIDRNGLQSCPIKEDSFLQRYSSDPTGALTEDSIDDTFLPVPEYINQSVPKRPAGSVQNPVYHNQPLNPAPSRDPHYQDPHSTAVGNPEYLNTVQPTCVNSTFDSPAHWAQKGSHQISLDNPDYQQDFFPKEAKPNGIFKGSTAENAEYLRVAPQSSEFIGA

[2] = Aqueous solubility ([…] degree C); type: physicochemical; details: for S: buffer; for solubility: water, read-out: S
[3] = molecular target: T1, Epidermal growth factor receptor; test: Inhibition of autophosphorylation of epidermal growth factor receptor in A431 cells in culture
Mus musculus [4] = test: Difference in days for treated (T) and control (C) EGFR tumor fragments to reach 750 mg in mice at 38 mg/kg ip dose, administration days 1-15; type: functional; details: route intraperitoneal
Mus musculus [5] = test: Weight change of EGFR tumor bearing mice at 38 mg/kg ip dose, days 1-15 administration; type: functional; details: route intraperitoneal
Mus musculus [6] = test: Ratio of the median treated EGFR tumor mass (mg)/median control mass*100% in mice at 38 mg/kg dose, ip b.i.d. days 1-15 administration; type: functional; details: route intraperitoneal
How it was run: (§1)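 Nude mice (NCr nu/nu, 18-22 g) were randomized and implanted sc with tumor fragments in the right axilla on day 0. Tumor lines were A431 epidermoid, NIH 3T3 fibroblasts transfected with human EGFR, and MCF-7 breast. Dosing was ip or oral, by average cage weight, with 6 mice/dose group. Vehicle was 6% dimethylacetamide/94% 50 mM sodium lactate pH 4.0 (suspension), or isethionate salt in water.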

[7] = molecular target: T1, Epidermal growth factor receptor; test: Inhibition of tyrosine/glutamic acid copolymer phosphorylation by epidermal growth factor receptor prepared of human A431
Mus musculus [8] = test: Net reduction in EGFR tumor burden between the first and last treatments in mice at 38 mg/kg ip dose, days 1-15 administration; type: functional; details: route intraperitoneal; how it was run: as §1
MCF7 [9] = test: Weight change in MCF-7 tumor bearing mice at 50 mg/kg ip dose, days 1-15 administration; type: functional, organism-based; set-up: dose 50 mg/kg
SK-OV-3 [10] = test: Difference in days for treated (T) and control (C) SKOV-3 tumor fragments to reach 750 mg in mice at 30 mg/kg ip dose, administration days 10-14,17-21,24-28; type: functional; details: route intraperitoneal
MCF7 [11] = test: Ratio of treated and control MCF-7 median tumor mass*100% in mice at 25 mg/kg ip dose, days 1-15 administration; type: functional; details: route intraperitoneal; how it was run: as §1
MCF7 [12] = test: Ratio of treated and control MCF-7 median tumor mass*100% in mice at 50 mg/kg ip dose, days 1-15 administration; type: functional; details: route intraperitoneal; how it was run: as §1
Mus musculus [13] = test: Ratio of treated and control EGFR median tumor mass*100% in mice at 38 mg/kg ip dose, days 1-15 administration; type: functional; details: route intraperitoneal; how it was run: as §1
SK-OV-3 [14] = test: Weight change in SKOV-3 tumor bearing mice at 30 mg/kg ip dose, days 10-14,17-21,24-28 administration; type: functional; details: route intraperitoneal
[15] = molecular target: Receptor tyrosine-protein kinase erbB-2 (Homo sapiens, UniProt P04626); test: Inhibition of heregulin-dependent autophosphorylation of ErbB2 receptor in MDA-MB-453 cells; type: functional, cell-based
Receptor tyrosine-protein kinase erbB-2, sequence (P04626 whole entry): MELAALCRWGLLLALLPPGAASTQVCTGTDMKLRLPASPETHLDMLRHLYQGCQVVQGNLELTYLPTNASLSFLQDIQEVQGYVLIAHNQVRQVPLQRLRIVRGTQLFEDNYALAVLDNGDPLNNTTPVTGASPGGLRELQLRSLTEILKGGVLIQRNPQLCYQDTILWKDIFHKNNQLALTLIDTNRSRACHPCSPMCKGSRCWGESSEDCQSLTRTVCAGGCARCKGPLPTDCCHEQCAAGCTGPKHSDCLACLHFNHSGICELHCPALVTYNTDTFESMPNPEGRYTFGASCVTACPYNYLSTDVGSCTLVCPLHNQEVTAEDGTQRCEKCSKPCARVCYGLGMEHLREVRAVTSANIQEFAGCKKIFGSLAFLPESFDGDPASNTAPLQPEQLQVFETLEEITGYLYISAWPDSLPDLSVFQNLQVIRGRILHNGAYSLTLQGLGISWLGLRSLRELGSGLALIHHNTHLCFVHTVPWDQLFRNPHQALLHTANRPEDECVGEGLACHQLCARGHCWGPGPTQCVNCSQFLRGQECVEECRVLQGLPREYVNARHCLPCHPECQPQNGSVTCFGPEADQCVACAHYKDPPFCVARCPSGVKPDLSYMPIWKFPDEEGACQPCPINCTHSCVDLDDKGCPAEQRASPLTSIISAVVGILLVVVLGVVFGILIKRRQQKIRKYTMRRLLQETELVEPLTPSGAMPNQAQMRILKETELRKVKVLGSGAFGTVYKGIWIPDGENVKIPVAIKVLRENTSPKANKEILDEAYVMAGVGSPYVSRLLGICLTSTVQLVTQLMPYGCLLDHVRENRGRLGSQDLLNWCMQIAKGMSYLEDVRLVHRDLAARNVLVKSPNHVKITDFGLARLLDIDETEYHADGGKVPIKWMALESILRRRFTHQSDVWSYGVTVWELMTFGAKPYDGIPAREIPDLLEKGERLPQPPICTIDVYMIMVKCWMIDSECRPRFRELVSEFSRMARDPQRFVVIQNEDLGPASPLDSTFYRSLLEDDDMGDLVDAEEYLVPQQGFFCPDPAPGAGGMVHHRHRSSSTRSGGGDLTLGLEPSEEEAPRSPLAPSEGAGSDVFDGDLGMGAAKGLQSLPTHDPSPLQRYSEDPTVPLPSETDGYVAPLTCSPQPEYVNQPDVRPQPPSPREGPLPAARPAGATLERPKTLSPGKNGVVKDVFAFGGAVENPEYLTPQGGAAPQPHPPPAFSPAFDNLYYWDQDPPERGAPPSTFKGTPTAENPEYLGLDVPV

MCF7 [16] = test: Weight change in MCF-7 tumor bearing mice at 25 mg/kg ip dose, days 1-15 administration; type: functional; details: route intraperitoneal
A-431 [17] = test: Ratio of treated and control A431 median tumor mass*100% in mice at 75 mg/kg dose
Mus musculus [18] = test: Ratio of treated and control EGFR median tumor mass*100% in mice at 400 mg/kg peroral dose, days 1-15 administration; type: functional; details: route oral; how it was run: as §1
MCF7 [19] = test: Difference in days for treated (T) and control (C) MCF-7 tumor fragments to reach 750 mg in mice at 50 mg/kg ip dose, administration days 1-15; type: functional; details: route intraperitoneal
Mus musculus [20] = test: Difference in days for treated (T) and control (C) EGFR tumor fragments to reach 750 mg in mice at 400 mg/kg peroral dose, administration days 1-15; type: functional; details: route oral
A-431 [21] = test: Weight change in A431 tumor bearing mice at 75 mg/kg ip dose, days 7-21 administration; type: functional; details: route intraperitoneal
Mus musculus [22] = test: Net reduction in EGFR tumor burden between the first and last treatments in mice at 400 mg/kg peroral dose, days 1-15 administration; type: functional; details: route oral
How it was run: (§2)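 NCr nu/nu nude mice (18-22 g) were randomized and implanted sc with A431 epidermoid, human-EGFR-transfected NIH 3T3 fibroblast, or MCF-7 breast tumor fragments in the right axilla on day 0. Dosing was ip or oral, by average cage weight, with 6 mice per dose group. Log net cell kill is the net reduction in tumor burden between the first and last treatments.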

A-431 [23] = test: Weight change in A431 tumor bearing mice at 100 mg/kg peroral dose, days 7-21 administration; type: functional; details: route oral
[24] = molecular target: T1, Epidermal growth factor receptor; test: Inhibition of EGF-dependent autophosphorylation of EGF-R in A431 cells
A-431 [25] = test: Ratio of treated and control A431 median tumor mass*100% in mice at 100 mg/kg peroral dose, days 7-21 administration; type: functional; details: route oral; how it was run: as §1
SK-OV-3 [26] = test: Ratio of treated and control SKOV-3 median tumor mass*100% in mice at 30 mg/kg ip dose, days 10-14,17-21,24-28 administration; type: functional; details: route intraperitoneal
MCF7 [27] = test: Net reduction in MCF-7 tumor burden between the first and last treatments in mice at 25 mg/kg ip dose, days 1-15 administration; type: functional; details: route intraperitoneal; how it was run: as §2
Mus musculus [28] = test: Weight change of EGFR tumor bearing mice at 400 mg/kg peroral dose, days 1-15 administration; type: functional
A-431 [29] = test: Difference in days for treated (T) and control (C) A431 tumors to reach 750 mg in mice at 75 mg/kg ip dose, days 7-21 administration; type: functional; details: route intraperitoneal; how it was run: as §1
A-431 [30] = test: Difference in days for treated (T) and control (C) A431 tumor fragments to reach 750 mg in mice at 100 mg/kg peroral dose, administration days 7-21; type: functional; details: route oral
MCF7 [31] = test: Difference in days for treated (T) and control (C) MCF-7 tumor fragments to reach 750 mg in mice at 25 mg/kg ip dose, administration days 1-15; type: functional; details: route intraperitoneal

CNc1cc2c(Nc3cccc(C(F)(F)F)c3)ncnc2cn1
IC50 [1]: 1.1 nM

Brc1cccc(Nc2ncnc3cnc(NCCCN4CCOCC4)cc23)c1
S [2]: > 44 mM | IC50 [3]: 5.9 nM | IC50 [1]: 1 nM

CNc1cc2c(Nc3cccc(C)c3)ncnc2cn1
T-C (Mus musculus [4]): 2 days | Weight change (Mus musculus [5]): -0.9 g | IC50 [3]: 23 nM | T/C (Mus musculus [6]): 68% | IC50 [7]: 0.45 nM

OCCN(CCO)CCCNc1cc2c(Nc3cccc(Br)c3)ncnc2cn1
solubility [2]: 20 mM (≈ 9230 µg/mL) | IC50 [3]: 230 nM | IC50 [1]: 0.35 nM

Brc1cccc(Nc2ncnc3cnc(NCCc4ccccn4)cc23)c1
solubility [2]: 17 mM (≈ 7160 µg/mL) | IC50 [3]: 8.1 nM | IC50 [1]: 1.2 nM

Cc1cccc(Nc2ncnc3cnc(NCCCN4CCOCC4)cc23)c1
S [2]: > 35 mM | IC50 [1]: 1.8 nM

Cc1cccc(Nc2ncnc3cnc(NCCN4CCOCC4)cc23)c1
S [2]: > 40 mM

Cc1cccc(Nc2ncnc3cnc(N)cc23)c1
solubility [2]: 0.4 mM (≈ 101 µg/mL) | IC50 [1]: 3.1 nM

O=C(O)CNc1cc2c(Nc3cccc(Br)c3)ncnc2cn1
solubility [2]: 5 mM (≈ 1870 µg/mL) | IC50 [1]: 0.28 nM

CN(CCO)c1cc2c(Nc3cccc(Br)c3)ncnc2cn1
solubility [2]: 0.11 mM (≈ 41.2 µg/mL) | IC50 [1]: 0.22 nM

Brc1cccc(Nc2ncnc3cnc(NCCCn4ccnc4)cc23)c1
solubility [2]: 23 mM (≈ 9760 µg/mL) | IC50 [3]: 9.1 nM | IC50 [1]: 1.7 nM

Cc1cccc(Nc2ncnc3cnc(N(C)C)cc23)c1
solubility [2]: 0.02 mM (≈ 5.59 µg/mL) | IC50 [1]: 2.8 nM

CN(C)CCCNc1cc2c(Nc3cccc(Br)c3)ncnc2cn1
solubility [2]: 30 mM (≈ 12000 µg/mL) | IC50 [3]: 16 nM | IC50 [1]: 1.2 nM

Cc1cccc(Nc2ncnc3cnc(NCCc4c[nH]cn4)cc23)c1
S [2]: > 30 mM | IC50 [1]: 1.3 nM

CNc1cc2c(Nc3cccc(Cl)c3)ncnc2cn1
IC50 [1]: 0.19 nM

OCCNc1cc2c(Nc3cccc(Br)c3)ncnc2cn1
solubility [2]: 0.02 mM (≈ 7.2 µg/mL) | IC50 [1]: 0.19 nM

Cc1nc(Nc2cccc(Br)c2)c2cc(NCCN3CCOCC3)ncc2n1
IC50 [1]: 117 nM

CN(CC(O)CO)c1cc2c(Nc3cccc(Br)c3)ncnc2cn1 (stereo not given)
solubility [2]: 0.18 mM (≈ 72.8 µg/mL) | IC50 [1]: 0.56 nM

CN(CCO)CCNc1cc2c(Nc3cccc(Br)c3)ncnc2cn1
S [2]: > 45 mM | IC50 [3]: 27 nM | IC50 [1]: 1.7 nM

CNc1cc2c(Nc3cccc(Br)c3)ncnc2cn1
solubility [2]: 0.1 mM (≈ 33 µg/mL) | log net cell kill (Mus musculus [8]): -1 | Weight change (MCF7 [9]): Weight gain | T-C (Mus musculus [4]): 3.7 days | Weight change (Mus musculus [5]): -0.1 g | T-C (SK-OV-3 [10]): 0.8 days | T/C (MCF7 [11]): 14% | T/C (MCF7 [12]): 27% | T/C (Mus musculus [13]): 38% | Weight change (SK-OV-3 [14]): -1.6 g | IC50 [15]: 52 nM | Weight change (MCF7 [16]): -0.2 g | T/C (A-431 [17]): 41% | T/C (Mus musculus [18]): 67% | T-C (MCF7 [19]): 15.2 days | T-C (Mus musculus [20]): 1.2 days | Weight change (A-431 [21]): -0.8 g | Net cell kill (Mus musculus [22]): -1.3 log10 | Weight change (A-431 [23]): -1.3 g | IC50 [24]: 13 nM | T/C (A-431 [25]): 38% | T/C (SK-OV-3 [26]): 67% | Net cell kill (MCF7 [27]): -0.1 log10 | Weight change (Mus musculus [28]): Weight gain | T-C (A-431 [29]): 8.4 days | T-C (A-431 [30]): 16 days | T-C (MCF7 [31]): 11.2 days

O=C(O)CCNc1cc2c(Nc3cccc(Br)c3)ncnc2cn1
solubility [2]: 38 mM (≈ 14800 µg/mL) | IC50 [3]: 449 nM | IC50 [1]: 0.27 nM

CN(C)CCCCNc1cc2c(Nc3cccc(Br)c3)ncnc2cn1
solubility [2]: 38 mM (≈ 15800 µg/mL) | IC50 [3]: 19 nM | IC50 [1]: 1.8 nM

CN1CCN(c2cc3c(Nc4cccc(Br)c4)ncnc3cn2)CC1
solubility [2]: 2.5 mM (≈ 998 µg/mL) | IC50 [3]: 102 nM | IC50 [1]: 6.4 nM

Brc1cccc(Nc2ncnc3cnc(NCCc4c[nH]cn4)cc23)c1
solubility [2]: 15 mM (≈ 6150 µg/mL) | IC50 [3]: 6.3 nM | IC50 [1]: 0.78 nM

Brc1cccc(Nc2ncnc3cnc(NCc4cccnc4)cc23)c1
solubility [2]: 12 mM (≈ 4890 µg/mL) | IC50 [3]: 13 nM | IC50 [1]: 1.5 nM

CN(C)CCN(C)c1cc2c(Nc3cccc(Br)c3)ncnc2cn1
solubility [2]: 39 mM (≈ 15700 µg/mL)

CN(C)c1cc2c(Nc3cccc(Br)c3)ncnc2cn1
solubility [2]: 0.06 mM (≈ 20.7 µg/mL)

CN(CC(=O)O)c1cc2c(Nc3cccc(Br)c3)ncnc2cn1
solubility [2]: 44 mM (≈ 17100 µg/mL) | IC50 [1]: 0.44 nM

CN1CCN(NCCCNc2cc3c(Nc4cccc(Br)c4)ncnc3cn2)CC1
solubility [2]: 32 mM (≈ 15100 µg/mL)

OCCN(CCO)CCNc1cc2c(Nc3cccc(Br)c3)ncnc2cn1
solubility [2]: 36 mM (≈ 16100 µg/mL) | IC50 [3]: 71 nM | IC50 [1]: 0.93 nM

OCC(O)CNc1cc2c(Nc3cccc(Br)c3)ncnc2cn1 (stereo not given)
solubility [2]: 0.21 mM (≈ 82 µg/mL) | IC50 [1]: 0.18 nM
